In ChEMBL document CHEMBL2331394, “Neuroprotective effects of mercaptoethylleonurine and mercaptoethylguanidine analogs on hydrogen peroxide-induced apoptosis in human neuronal SH-SY5Y cells” (Bioorg Med Chem Lett, 2013):
Calls of active or inactive are those of the source. The rule behind the calls is not given here.

Columns and labels:
[1] = Neuroprotective activity in human SH-SY5Y cells assessed as reduction of H2O2-induced apoptosis at 50 uM after 24 hrs by MTT assay relative to control; format: functional, cell-based; design: scale not given: the % may be the effect or the level left
[2] = Neuroprotective activity in human SH-SY5Y cells assessed as reduction of H2O2-induced apoptosis at 5 mM after 24 hrs by MTT assay relative to N-acetyl-cysteine; format: functional, cell-based; design: scale not given: the % may be the effect or the level left
[3] = Cytotoxicity against human SH-SY5Y cells at 5 to 100 uM by MTT assay; format: cell-based
[4] = Neuroprotective activity in human SH-SY5Y cells assessed as reduction of H2O2-induced apoptosis at 5 uM after 24 hrs by MTT assay relative to control; format: functional, cell-based; design: scale not given: the % may be the effect or the level left
[5] = Neuroprotective activity in human SH-SY5Y cells assessed as reduction of H2O2-induced apoptosis at 25 uM after 24 hrs by MTT assay relative to control; format: functional, cell-based; design: scale not given: the % may be the effect or the level left
[6] = Neuroprotective activity in H2O2-stimulated human SH-SY5Y cells assessed as upregulation of Bax expression incubated for 4 hrs prior to H2O2 challenge measured after 12 hrs by Western blotting analysis; format: functional, cell-based; conditions: in the assay text read “downregulation of Bax expression” for “upregulation of Bax expression”
In short: (§1)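 SH-SY5Y cells pretreated 4 h with test agent (5, 25, 50 µM) or NAC (5 mM), then exposed to 100 µM H2O2 for 12 h. Bcl-2 and Bax quantified by Western blot densitometry against GAPDH. Mean ± SEM of at least three independent experiments, each in duplicate.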

[7] = target: MAP kinase p38 (Homo sapiens) (UniProt O15264+Q15759+Q16539+P53778); experiment: Inhibition of H2O2-induced p38 phosphorylation in human SH-SY5Y cells at 50 uM incubated for 4 hrs prior to H2O2 induction measured after 12 hrs by Western blotting analysis; format: cell-based
In short: (§2)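 SH-SY5Y cells pretreated 4 h with 50 µM test agent, then stimulated with 100 µM H2O2 for the indicated periods before harvest. Phosphorylated Akt, JNK, ERK and p38 detected by Western blot, normalised to the corresponding total protein as loading control.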

[8] = tested on: SH-SY5Y; experiment: Inhibition of H2O2-induced ERK phosphorylation in human SH-SY5Y cells at 50 uM incubated for 4 hrs prior to H2O2 induction measured after 12 hrs by Western blotting analysis; format: cell-based; in short: as §2
[9] = target: c-Jun N-terminal kinase, JNK (Homo sapiens) (UniProt P45983+P53779+P45984); experiment: Inhibition of H2O2-induced JNK phosphorylation in human SH-SY5Y cells at 50 uM incubated for 4 hrs prior to H2O2 induction measured after 12 hrs by Western blotting analysis; format: cell-based; in short: as §2
[10] = Neuroprotective activity in H2O2-stimulated human SH-SY5Y cells assessed as downregulation of Bcl2 expression incubated for 4 hrs prior to H2O2 challenge measured after 12 hrs by Western blotting analysis; format: functional, cell-based; conditions: in the assay text read “upregulation of Bcl2 expression” for “downregulation of Bcl2 expression”; in short: as §1
[11] = tested on: SH-SY5Y; experiment: Inhibition of H2O2-induced AKT phosphorylation in human SH-SY5Y cells at 50 uM incubated for 4 hrs prior to H2O2 induction measured after 12 hrs by Western blotting analysis; format: cell-based; in short: as §2
[12] = Neuroprotective activity in H2O2-stimulated human SH-SY5Y cells assessed as upregulation of Bax expression at 5 mM incubated for 4 hrs prior to H2O2 challenge measured after 12 hrs by Western blotting analysis; format: functional, cell-based; conditions: in the assay text read “downregulation of Bax expression” for “upregulation of Bax expression”; in short: as §1
[13] = Neuroprotective activity in H2O2-stimulated human SH-SY5Y cells assessed as downregulation of Bcl2 expression at 5 mM incubated for 4 hrs prior to H2O2 challenge measured after 12 hrs by Western blotting analysis; format: functional, cell-based; conditions: in the assay text read “upregulation of Bcl2 expression” for “downregulation of Bcl2 expression”; in short: as §1

Row | inhibition [7] | inhibition [9] | SMILES | Activity [1] | Activity [2] | Activity [3] | Activity [4] | Activity [5] | Activity [6] | inhibition [8] | Activity [10] | inhibition [11] | Activity [12] | Activity [13]
1 | – | – | COc1cc(C(=O)OCCCNC(=N)NCCS)cc(OC)c1O | 93.3% | 76.4% | Non-toxic | 78.8% | 83.3% | – | – | – | – | – | –
2 | – | – | COc1cc(C(=O)OCCCCCNC(=N)NCCS)cc(OC)c1O | 65.9% | 76.4% | Non-toxic | 53.9% | 59.9% | – | – | – | – | – | –
3 | – | – | COc1cc(C(=O)OCCCCNC(=N)N)cc(OC)c1O | 46% | 82.4% | – | 76.7% | 38.5% | – | – | – | – | – | –
4 | – | – | COc1ccc(C(=O)OCCCCNC(=N)NCCS)cc1 | 48.6% | 82.4% | Non-toxic | 42.4% | 37.5% | – | – | – | – | – | –
5 | – | – | N=C(NCCS)NCCCO | 82.1% | 76.4% | Non-toxic | 67.2% | 81% | – | – | – | – | – | –
6 | – | – | CC(O)CNC(=N)NCCS (configuration not stated) | 65.5% | 88.8% | Non-toxic | 77.1% | 67.3% | – | – | – | – | – | –
7 | inactive | Active | N=C(NCCS)NCCCN | 96.5% | 82.4% | Non-toxic | 77.3% | 84.3% | Dose-dependent effect | inactive | Dose-dependent effect | Active | – | –
8 | – | – | COc1cc(C(=O)OCCCCCCNC(=N)NCCS)cc(OC)c1O | 73.8% | 88.8% | Non-toxic | 78.5% | 80.6% | – | – | – | – | – | –
9 | – | – | N=C(NCCO)NCCS | 65.1% | 76.4% | Non-toxic | 56.4% | 59.6% | – | – | – | – | – | –
10 | – | – | N=C(NCCS)NCCCCCCO | 52.9% | 82.4% | Non-toxic | 72.4% | 55.5% | – | – | – | – | – | –
11 | – | – | CC(CO)NC(=N)NCCS (configuration not stated) | 80% | 88.8% | Non-toxic | 59.9% | 67.2% | – | – | – | – | – | –
12 | – | – | COc1cc(C(=O)OC2CCC(NC(=N)NCCS)CC2)cc(OC)c1O (configuration not stated) | 65.9% | 88.8% | Non-toxic | 76.4% | 67.2% | – | – | – | – | – | –
13 | – | – | N=C(NCCS)NC1CCC(O)CC1 (configuration not stated) | 30.4% | 82.4% | Non-toxic | 31.6% | 38.6% | – | – | – | – | – | –
14 | – | – | COc1cc(OC)cc(C(=O)OCCCCNC(=N)NCCS)c1 | 66.1% | 88.8% | Non-toxic | 62.1% | 63.5% | – | – | – | – | – | –
15 | – | – | CC(=O)N[C@@H](CS)C(=O)O | – | – | – | – | – | – | – | – | – | Active | Active
16 | – | – | COc1cc(C(=O)OCCCCNC(=N)NCCS)cc(OC)c1O | 60.4% | 88.8% | Non-toxic | 60.7% | 66.4% | – | – | – | – | – | –
17 | – | – | N=C(NCCS)NCCCCCO | 82.8% | 76.4% | Non-toxic | 60% | 80.6% | – | – | – | – | – | –
18 | – | – | CCC(O)CNC(=N)NCCS (configuration not stated) | 71.1% | 88.8% | Non-toxic | 75.8% | 77.1% | – | – | – | – | – | –
19 | – | – | COc1cc(C(=O)OCCCCNC(=N)NCCS)cc(OC)c1OC | 49.1% | 82.4% | Non-toxic | 32.5% | 49.4% | – | – | – | – | – | –
20 | – | – | N=C(NCCN)NCCS | 79.2% | 76.4% | Non-toxic | 66.3% | 75.4% | – | – | – | – | – | –
21 | – | – | N=C(NCCS)NCCCCO | 70.2% | 82.4% | Non-toxic | 68% | 63.5% | – | – | – | – | – | –
